In ChEMBL document CHEMBL2384938, “Discovery of a New Class of Potent MMP Inhibitors by Structure-Based Optimization of the Arylsulfonamide Scaffold” (ACS Med Chem Lett, 2013) one finds Ki data, which are given here for 18 compounds.

Assay [1] addresses Collagenase 3 (Homo sapiens, UniProt P45452). The experiment in a line: Inhibition of MMP13 (unknown origin)-mediated Mca-Pro-Leu-Gly-Leu-Dpa-Ala-Arg-NH2 by fluorimetric assay. The gist of the method: (§1)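 Activity read fluorimetrically; values reported as inhibition constants (Ki). The same assay format was used for each of MMP-1, -7, -8 and -13.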
Assay [2] concerns the target Neutrophil collagenase (Homo sapiens, UniProt P22894). Put plainly: Inhibition of MMP8 (unknown origin)-mediated Mca-Pro-Leu-Gly-Leu-Dpa-Ala-Arg-NH2 by fluorimetric assay. The gist of the method:
as §1

For assay [3], the target named is Macrophage metalloelastase (Homo sapiens, UniProt P39900). The experiment in a line: Inhibition of MMP12 (unknown origin)-mediated Mca-Pro-Leu-Gly-Leu-Dpa-Ala-Arg-NH2 by fluorimetric assay.
The target of assay [4] is T1, Matrilysin (Homo sapiens, UniProt P09237).
T1 sequence (P09237 whole entry): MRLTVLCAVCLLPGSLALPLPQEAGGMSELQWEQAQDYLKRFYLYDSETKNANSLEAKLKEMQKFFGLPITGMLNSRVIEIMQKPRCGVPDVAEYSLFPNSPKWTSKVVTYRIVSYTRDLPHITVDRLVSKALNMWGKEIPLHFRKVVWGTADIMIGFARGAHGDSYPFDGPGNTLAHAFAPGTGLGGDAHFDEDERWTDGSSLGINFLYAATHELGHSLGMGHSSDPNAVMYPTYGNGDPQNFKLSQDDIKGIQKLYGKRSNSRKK
The experiment in a line: Inhibition of MMP7 (unknown origin)-mediated Mca-Pro-Leu-Gly-Leu-Dpa-Ala-Arg-NH2 by fluorimetric assay. The method in brief:
as §1

For assay [5], the target named is T2, Interstitial collagenase (Homo sapiens, UniProt P03956).
T2 sequence (P03956 whole entry): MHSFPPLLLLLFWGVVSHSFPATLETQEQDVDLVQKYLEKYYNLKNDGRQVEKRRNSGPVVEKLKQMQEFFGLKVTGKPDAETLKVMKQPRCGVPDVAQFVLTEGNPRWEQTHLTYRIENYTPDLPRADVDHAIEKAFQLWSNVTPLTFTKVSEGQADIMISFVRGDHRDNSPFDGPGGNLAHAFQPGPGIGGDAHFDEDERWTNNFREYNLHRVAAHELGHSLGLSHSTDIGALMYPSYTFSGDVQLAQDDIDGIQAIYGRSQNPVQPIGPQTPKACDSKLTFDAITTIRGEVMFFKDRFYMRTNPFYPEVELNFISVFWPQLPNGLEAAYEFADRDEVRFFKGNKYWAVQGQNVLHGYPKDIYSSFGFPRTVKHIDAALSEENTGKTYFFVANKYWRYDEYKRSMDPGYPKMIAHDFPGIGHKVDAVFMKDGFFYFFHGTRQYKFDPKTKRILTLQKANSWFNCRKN
The experiment in a line: Inhibition of MMP1 (unknown origin)-mediated Mca-Pro-Leu-Gly-Leu-Dpa-Ala-Arg-NH2 by fluorimetric assay. The method in brief:
as §1

Neutrophil collagenase, sequence (P22894 whole entry): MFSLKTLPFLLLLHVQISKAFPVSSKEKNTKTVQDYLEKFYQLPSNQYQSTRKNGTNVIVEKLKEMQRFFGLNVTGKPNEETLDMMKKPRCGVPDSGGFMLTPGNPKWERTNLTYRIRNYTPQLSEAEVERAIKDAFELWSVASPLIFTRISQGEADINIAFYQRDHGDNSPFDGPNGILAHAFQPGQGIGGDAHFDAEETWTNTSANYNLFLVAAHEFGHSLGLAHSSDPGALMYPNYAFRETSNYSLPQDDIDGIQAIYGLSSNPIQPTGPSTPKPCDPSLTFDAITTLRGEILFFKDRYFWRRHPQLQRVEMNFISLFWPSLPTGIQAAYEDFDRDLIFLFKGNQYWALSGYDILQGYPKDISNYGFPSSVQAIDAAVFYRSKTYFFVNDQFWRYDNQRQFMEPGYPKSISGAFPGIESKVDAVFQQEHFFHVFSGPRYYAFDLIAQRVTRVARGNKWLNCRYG
Macrophage metalloelastase, sequence (P39900 whole entry): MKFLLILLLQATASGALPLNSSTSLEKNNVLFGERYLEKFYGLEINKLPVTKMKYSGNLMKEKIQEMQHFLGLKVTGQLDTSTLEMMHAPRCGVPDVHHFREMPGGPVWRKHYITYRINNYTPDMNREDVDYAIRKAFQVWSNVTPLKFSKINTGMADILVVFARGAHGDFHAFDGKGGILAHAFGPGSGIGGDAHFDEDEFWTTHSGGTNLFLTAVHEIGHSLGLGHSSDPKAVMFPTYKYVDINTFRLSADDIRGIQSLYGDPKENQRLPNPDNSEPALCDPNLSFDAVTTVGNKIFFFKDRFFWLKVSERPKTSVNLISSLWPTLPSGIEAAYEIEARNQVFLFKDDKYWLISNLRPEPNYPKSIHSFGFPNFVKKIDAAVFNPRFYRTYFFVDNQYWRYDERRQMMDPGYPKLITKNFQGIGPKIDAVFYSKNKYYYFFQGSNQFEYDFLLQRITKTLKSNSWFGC

On to `O=C(NO)[C@@H]1CCCN1S(=O)(=O)CCc1ccc(Cl)s1`, for which the figures for the Ki in assay [1], in assay [2] and in assay [3] were 0.003 µM, 0.006 µM and 0.009 µM, respectively.

With `O=C(O)[C@@H]1CCCN1S(=O)(=O)c1ccc(Cl)s1`, the Ki was 0.175 µM in assay [1], 0.275 µM in assay [2] and 0.672 µM in assay [3].

In the case of `O=C(NO)[C@H]1CCCN1S(=O)(=O)CCc1ccc(Oc2ccccc2)cc1`, the values for the inhibition constant (Ki) in assay [1], in assay [2] and in assay [3] were 0.01 µM, 0.098 µM and 0.005 µM, respectively.

Take `O=C(NO)C1CCCN1S(=O)(=O)CCc1ccc(-c2ccccc2)cc1` (single isomer, unassigned): the inhibition constant Ki came out at 0.001 µM in assay [1], 0.003 µM in assay [2] and 0.002 µM in assay [3].

For the compound `O=C(O)CNS(=O)(=O)CCc1ccc(Cl)s1`, the Ki is 0.323 µM in assay [1], 0.364 µM in assay [2] and 0.272 µM in assay [3].

For the compound `O=C(CNS(=O)(=O)CCc1ccc(Oc2ccccc2)cc1)NO`, the figures for the Ki in assay [1], in assay [2] and in assay [3] were 0.019 µM, 0.032 µM and 0.01 µM, respectively.

Regarding `O=C(CNS(=O)(=O)CCc1ccc(Cl)s1)NO`, the Ki was 0.006 µM in assay [1], 0.037 µM in assay [2] and 0.006 µM in assay [3].

On to `O=C(CNS(=O)(=O)CCc1ccc2c(c1)OCO2)NO`, for which the Ki was determined as 18.5 µM in assay [4]; 0.035 µM in assay [1]; 0.02 µM in assay [2]; 19.7 µM in assay [5]; 0.015 µM in assay [3].

In the case of `COc1ccc(CCS(=O)(=O)N2CCC[C@H]2C(=O)NO)cc1`, the Ki in assay [1] amounted to 0.001 µM; in assay [2] it was 0.004 µM; in assay [3], 0.001 µM.

For `O=C(CNS(=O)(=O)c1ccc(-c2ccccc2)cc1)NO`, the inhibitory constant (Ki) in assay [4] was determined as 5 µM; in assay [1] it was 0.002 µM; in assay [2], 0.009 µM; in assay [5], 0.365 µM; in assay [3], 0.002 µM.

For `COc1ccc(CCS(=O)(=O)NCC(=O)NO)cc1`, the Ki in assay [1] was found to be 0.012 µM; in assay [2], 0.014 µM; in assay [3], 0.01 µM.

On to `O=C(NO)[C@H]1CCCN1S(=O)(=O)CCc1ccccc1`, for which the Ki in assay [4] amounted to 7 µM; in assay [1], 0.014 µM; in assay [2], 0.043 µM; in assay [5], 1.8 µM; in assay [3], 0.016 µM.

Turning to `O=C(CNS(=O)(=O)CCc1ccccc1)NO`, the Ki in assay [4] is 10.7 µM; in assay [1], 0.049 µM; in assay [2], 0.075 µM; in assay [5], 5.7 µM; in assay [3], 0.023 µM.

`O=C(CNS(=O)(=O)c1ccccc1)NO`: the Ki in assay [4] came out at 4 µM; in assay [1] it was 0.042 µM; in assay [2] it was 0.24 µM; in assay [5], 3.4 µM; in assay [3] it was 0.062 µM.

On to `O=C(O)CNS(=O)(=O)CCc1ccc(-c2ccccc2)cc1`, for which the Ki in assay [1] is 0.005 µM; in assay [2], 0.007 µM; in assay [3], 0.007 µM.

Turning to `COc1ccc(S(=O)(=O)NCC(=O)NO)cc1`, the Ki in assay [4] turned out to be 4 µM; in assay [3] it was 0.02 µM.

For `O=C(NO)[C@@H]1CCCN1S(=O)(=O)CCc1ccc2c(c1)OCO2`, the Ki is 6 µM in assay [4]; 0.01 µM in assay [1]; 0.013 µM in assay [2]; 7 µM in assay [5]; 0.005 µM in assay [3].

In the case of `O=C(O)CNS(=O)(=O)c1ccc(-c2ccccc2)cc1`, the Ki in assay [5] came out at 0.365 µM; in assay [3], 18 µM.

The Ki is a dissociation constant, usually derived from enzyme kinetics or from competition with a known ligand. The low end stands for higher affinity, the high end for lower affinity.
